Measurements from ChEMBL document CHEMBL1921792, “Synthesis and anticonvulsant activity of trans- and cis-2-(2,6-dimethylphenoxy)-N-(2- or 4-hydroxycyclohexyl)acetamides and their amine analogs” (Bioorg Med Chem, 2011).
Active and inactive are the calls of the source.

Experiments:
Mus musculus [1] = experiment: Neurotoxicity in mouse assessed as inability to maintain equilibrium on rotarod at 300 mg/kg, ip after 0.5 hrs by rotarod test; assay type: toxicity, organism-based; set-up: dose 300 mg/kg, route intraperitoneal; conditions: in vivo
Summary of the method: (§1)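 Drug given ip to mice as a suspension in 0.5% methylcellulose. At the stated time after dosing, each mouse was placed on a 1 inch knurled rod turning at 6 rpm. Neurotoxicity = inability to stay balanced at least 1 min in each of three trials. Scored as animals toxic/animals tested in small groups.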

Rattus norvegicus [2] = experiment: Anticonvulsant activity in rat assessed as protection against maximal electric shock-induced seizures at 30 mg/kg, po after 0.5 hrs; assay type: functional, organism-based; set-up: dose 30 mg/kg
Summary of the method: (§2)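 MES test in rats dosed orally at 30 mg/kg as a suspension in 0.5% methylcellulose, read at 0.25–4 h. Four rats per time point; result is protected/tested.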

Mus musculus [3] = experiment: Anticonvulsant activity in mouse assessed as protection against maximal electric shock-induced seizures at 100 mg/kg, ip after 0.5 hrs; assay type: functional, organism-based; set-up: dose 100 mg/kg
Summary of the method: (§3)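 Phase I maximal electroshock screen in mice. Compound given ip as a suspension in 0.5% methylcellulose at 30, 100 or 300 mg/kg, tested at 30 min and 4 h. Small groups (1–8); result is number protected/number tested.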

Rattus norvegicus [4] = experiment: Neurotoxicity in rat assessed as neurological deficit at 30 mg/kg, po after 0.5 hrs […]; assay type: toxicity, organism-based; set-up: dose 30 mg/kg, route oral; conditions: in vivo
Summary of the method: (§4)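 Rats given the compound, suspended in 0.5% methylcellulose, by the stated route and dose. Neurological deficit was recorded at the listed times as ataxia and loss of placing response and muscle tone. Reported as number of rats showing toxicity/number tested.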

Mus musculus [5] = experiment: Anticonvulsant activity in mouse assessed as protection against maximal electric shock-induced seizures at 300 mg/kg, ip after 4 hrs; assay type: functional, organism-based; set-up: dose 300 mg/kg; summary of the method: as §3
Mus musculus [6] = experiment: Anticonvulsant activity against subcutaneous pentylenetetrazole-induced seizures in mouse at 300 mg/kg, ip after 4 hrs; assay type: functional, organism-based; set-up: dose 300 mg/kg
Summary of the method: (§5)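 Phase I screen in mice. Compound given ip as a suspension in 0.5% methylcellulose, read at 30 min and 4 h. Pentylenetetrazole 85 mg/kg in 0.9% NaCl was injected sc into the posterior midline and animals watched ≥30 min. Protection meant no clonic spasm lasting ≥5 s. Groups of 1–8 animals; result is protected/tested.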

Mus musculus [7] = experiment: Anticonvulsant activity in mouse assessed as protection against maximal electric shock-induced seizures at 300 mg/kg, ip after 0.5 hrs; assay type: functional, organism-based; set-up: dose 300 mg/kg; summary of the method: as §3
Rattus norvegicus [8] = experiment: Neurotoxicity in rat assessed as neurological deficit at 30 mg/kg, po after 4 hrs by rotarod test; assay type: toxicity, organism-based; set-up: dose 30 mg/kg, route oral; conditions: in vivo; summary of the method: as §4
Mus musculus [9] = experiment: Anticonvulsant activity against subcutaneous pentylenetetrazole-induced seizures in mouse at 30 mg/kg, ip after 4 hrs; assay type: functional, organism-based; set-up: dose 30 mg/kg; summary of the method: as §5
Rattus norvegicus [10] = experiment: Neurotoxicity in rat assessed as neurological deficit at 30 mg/kg, po after 0.25 hrs […]; assay type: toxicity, organism-based; set-up: dose 30 mg/kg, route oral; conditions: in vivo; summary of the method: as §4
Mus musculus [11] = experiment: Anticonvulsant activity against subcutaneous pentylenetetrazole-induced seizures in mouse at 300 mg/kg, ip after 0.5 hrs; assay type: functional, organism-based; set-up: dose 300 mg/kg; summary of the method: as §5
Rattus norvegicus [12] = experiment: Neurotoxicity in rat assessed as neurological deficit at 30 mg/kg, po after 2 hrs […]; assay type: toxicity, organism-based; set-up: dose 30 mg/kg, route oral; conditions: in vivo; summary of the method: as §4
Mus musculus [13] = experiment: Neurotoxicity in mouse assessed as inability to maintain equilibrium on rotarod at 30 mg/kg, ip after 0.5 hrs by rotarod test; assay type: toxicity, organism-based; set-up: dose 30 mg/kg, route intraperitoneal; conditions: in vivo; summary of the method: as §1
Mus musculus [14] = experiment: Anticonvulsant activity in mouse assessed as protection against maximal electric shock-induced seizures at 100 mg/kg, ip after 4 hrs; assay type: functional, organism-based; set-up: dose 100 mg/kg; summary of the method: as §3
Rattus norvegicus [15] = experiment: Anticonvulsant activity in rat assessed as protection against maximal electric shock-induced seizures at 30 mg/kg, po after 0.25 hrs; assay type: functional, organism-based; set-up: dose 30 mg/kg; summary of the method: as §2
Mus musculus [16] = experiment: Neurotoxicity in mouse assessed as inability to maintain equilibrium on rotarod at 100 mg/kg, ip after 4 hrs by rotarod test; assay type: toxicity, organism-based; set-up: dose 100 mg/kg, route intraperitoneal; conditions: in vivo; summary of the method: as §1
Mus musculus [17] = experiment: Anticonvulsant activity against subcutaneous pentylenetetrazole-induced seizures in mouse at 100 mg/kg, ip after 4 hrs; assay type: functional, organism-based; set-up: dose 100 mg/kg; summary of the method: as §5
Mus musculus [18] = experiment: Anticonvulsant activity in mouse assessed as protection against maximal electric shock-induced seizures at 30 mg/kg, ip after 0.5 hrs; assay type: functional, organism-based; set-up: dose 30 mg/kg; summary of the method: as §3
Rattus norvegicus [19] = experiment: Neurotoxicity in rat assessed as neurological deficit at 30 mg/kg, po after 1 hr […]; assay type: toxicity, organism-based; set-up: dose 30 mg/kg, route oral; conditions: in vivo; summary of the method: as §4
Mus musculus [20] = experiment: Anticonvulsant activity against subcutaneous pentylenetetrazole-induced seizures in mouse at 30 mg/kg, ip after 0.5 hrs; assay type: functional, organism-based; set-up: dose 30 mg/kg; summary of the method: as §5
Mus musculus [21] = experiment: Neurotoxicity in mouse assessed as inability to maintain equilibrium on rotarod at 300 mg/kg, ip after 4 hrs by rotarod test; assay type: toxicity, organism-based; set-up: dose 300 mg/kg, route intraperitoneal; conditions: in vivo; summary of the method: as §1
Mus musculus [22] = experiment: Neurotoxicity in mouse assessed as inability to maintain equilibrium on rotarod at 30 mg/kg, ip after 4 hrs by rotarod test; assay type: toxicity, organism-based; set-up: dose 30 mg/kg, route intraperitoneal; conditions: in vivo; summary of the method: as §1
Mus musculus [23] = experiment: Anticonvulsant activity in mouse assessed as protection against maximal electric shock-induced seizures at 30 mg/kg, ip after 4 hrs; assay type: functional, organism-based; set-up: dose 30 mg/kg; summary of the method: as §3
Mus musculus [24] = experiment: Anticonvulsant activity against subcutaneous pentylenetetrazole-induced seizures in mouse at 100 mg/kg, ip after 0.5 hrs; assay type: functional, organism-based; set-up: dose 100 mg/kg; summary of the method: as §5
Mus musculus [25] = experiment: Anticonvulsant activity against subcutaneous pentylenetetrazole-induced seizures in mouse assessed as increase in tonic threshold at 106 mg/kg, ip by threshold tonic extension test; assay type: functional, organism-based; set-up: dose 106 mg/kg
Summary of the method: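 Threshold tonic extension test in mice. The compound was given ip, then pentylenetetrazol was infused until the first twitch and the first clonus. PTZ dose was calculated from the infusion speed. Mean of 8 animals ± S.E.M.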

Mus musculus [26] = experiment: Anticonvulsant activity in mouse assessed as protection against maximal electric shock-induced seizures at 90 mg/kg, ip after 0.25 hrs; assay type: functional, organism-based; set-up: dose 90 mg/kg
Summary of the method: (§6)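 Time-to-peak-effect assay: MES protection read at 0.25–4 h after dosing. Mice ip (60–130 mg/kg), rats po (15 or 30 mg/kg) or ip (30 mg/kg). Groups of 4–8; result is protected/tested.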

Mus musculus [27] = experiment: Anticonvulsant activity in mouse assessed as protection against maximal electric shock-induced seizures at 130 mg/kg, ip after 0.25 hrs; assay type: functional, organism-based; set-up: dose 130 mg/kg; summary of the method: as §6
Mus musculus [28] = experiment: Anticonvulsant activity in mouse assessed as protection against maximal electric shock-induced seizures at 130 mg/kg, ip after 4 hrs; assay type: functional, organism-based; set-up: dose 130 mg/kg; summary of the method: as §6
Rattus norvegicus [29] = experiment: Anticonvulsant activity in fully kindled rat hippocampus assessed as protection against focal seizures at 100 mg/kg, ip after 45 mins; assay type: functional, organism-based; set-up: dose 100 mg/kg
Summary of the method: (§7)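 Rat hippocampus kindled with 50 Hz AC, […] for 1 s, every 0.5 h for 6 h, every other day for 10 days (60 cycles), reaching Racine stage 5. Compound 100 mg/kg ip; seizures re-induced at 15–135 min. Racine score below 3 counts as protection.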

Rattus norvegicus [30] = experiment: Anticonvulsant activity in fully kindled rat hippocampus assessed as protection against focal seizures at 100 mg/kg, ip after 15 mins; assay type: functional, organism-based; set-up: dose 100 mg/kg; summary of the method: as §7
Mus musculus [31] = species: Mus musculus; experiment: Activation of kainate receptor in mouse cortical neurons assessed as potentiation of kainate-induced effect at 100 umol at -70 mV holding potential by whole-cell patch clamp electrophysiological assay relative to control
Summary of the method: (§8)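 Whole-cell patch clamp on primary cultured murine cortical neurons, borosilicate glass electrodes. Responses to GABA, NMDA or kainate were recorded with the compound present, as % of control stimulation. Compound at 100 µmol, holding potential -70 mV. Significance p < 0.05.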

Mus musculus [32] = experiment: Anticonvulsant activity in mouse assessed as protection against maximal electric shock-induced seizures at 130 mg/kg, ip after 0.5 hrs; assay type: functional, organism-based; set-up: dose 130 mg/kg; summary of the method: as §6
Mus musculus [33] = species: Mus musculus; experiment: Activation of NMDA receptor in mouse cortical neurons assessed as potentiation of NMDA/glycine-induced effect at 100 umol at -70 mV holding potential by whole-cell patch clamp electrophysiological assay relative to control; summary of the method: as §8
N1E-115 [34] = experiment: Blockade of voltage-gated sodium channel in mouse N1E-115 cells assessed as stimulation at 100 umol at -90 mV holding potential by whole-cell patch clamp electrophysiological assay relative to control; assay type: cell-based
Summary of the method: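 Whole-cell patch clamp with borosilicate glass electrodes on single cultured N1E-115 neuroblastoma cells. Compound at 100 µmol, holding potential -90 mV. Voltage-dependent sodium current expressed as % of control stimulation (no compound). Results from 5–8 cells averaged with SEM; significance by Student's t-test.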

Mus musculus [35] = species: Mus musculus; experiment: Activation of GABA receptor in mouse cortical neurons assessed as potentiation of GABA-induced effect at 100 umol at -70 mV holding potential by whole-cell patch clamp electrophysiological assay relative to control; summary of the method: as §8
Mus musculus [36] = experiment: Anticonvulsant activity in mouse assessed as protection against maximal electric shock-induced seizures at 130 mg/kg, ip after 2 hrs; assay type: functional, organism-based; set-up: dose 130 mg/kg; summary of the method: as §6
N1E-115 [37] = experiment: Blockade of voltage-gated sodium channel in mouse N1E-115 cells assessed as stimulation at 100 umol at -60 mV holding potential by whole-cell patch clamp electrophysiological assay relative to control; assay type: cell-based

Question: How did the Activity (Mus musculus [1]) turn out when `Cc1cccc(C)c1OCC(=O)NC1CCC(O)CC1.Cl` (racemic) was run?
Answer: Toxic

Question: And the Activity (Rattus norvegicus [2])?
Answer: Active

Question: What about the Activity (Mus musculus [3]) of the same compound?
Answer: Active

Question: And the Activity (Rattus norvegicus [4])?
Answer: Non-toxic

Question: And the Activity (Mus musculus [5])?
Answer: inactive

Question: What about the Activity (Mus musculus [6]) of the same compound?
Answer: inactive

Question: What about the Activity (Mus musculus [7]) of the same compound?
Answer: Active

Question: What about the Activity (Rattus norvegicus [8]) of the same compound?
Answer: Non-toxic

Question: And the Activity (Mus musculus [9])?
Answer: inactive

Question: And the Activity (Rattus norvegicus [10])?
Answer: Non-toxic

Question: And the Activity (Mus musculus [11])?
Answer: Active

Question: What about the Activity (Rattus norvegicus [12]) of the same compound?
Answer: Non-toxic

Question: What about the Activity (Mus musculus [13]) of the same compound?
Answer: Non-toxic

Question: And the Activity (Mus musculus [14])?
Answer: inactive

Question: What about the Activity (Rattus norvegicus [15]) of the same compound?
Answer: Active

Question: What about the Activity (Mus musculus [16]) of the same compound?
Answer: Non-toxic

Question: What about the Activity (Mus musculus [17]) of the same compound?
Answer: inactive

Question: What about the Activity (Mus musculus [18]) of the same compound?
Answer: inactive

Question: And the Activity (Rattus norvegicus [19])?
Answer: Non-toxic

Question: What about the Activity (Mus musculus [20]) of the same compound?
Answer: inactive

Question: What about the Activity (Mus musculus [21]) of the same compound?
Answer: Non-toxic

Question: And the Activity (Mus musculus [22])?
Answer: Non-toxic

Question: What about the Activity (Mus musculus [23]) of the same compound?
Answer: inactive

Question: And the Activity (Mus musculus [24])?
Answer: inactive

Question: What does the source list for `Cc1cccc(C)c1OCC(=O)NC1CCCCC1O` (racemic; 1)?
Answer: Activity (Rattus norvegicus [2]): Active; Activity (Mus musculus [25]): Active; Activity (Mus musculus [26]): Active; Activity (Mus musculus [5]): inactive; Activity (Mus musculus [9]): inactive; Activity (Mus musculus [11]): Active; Activity (Mus musculus [27]): Active; Activity (Mus musculus [28]): inactive; Activity (Rattus norvegicus [29]): Active; Activity (Rattus norvegicus [30]): Active; Activity (Mus musculus [31]): 98%; Activity (Mus musculus [14]): inactive; Activity (Rattus norvegicus [15]): Active; Activity (Mus musculus [17]): inactive; Activity (Mus musculus [18]): inactive; Activity (Mus musculus [20]): inactive; Activity (Mus musculus [32]): Active; Activity (Mus musculus [33]): 104%; Activity (Mus musculus [23]): inactive; Activity (N1E-115 [34]): 85%; Activity (Mus musculus [35]): 179%; Activity (Mus musculus [36]): inactive; Activity (N1E-115 [37]): 39%
